HTR2A ag: activates the mouse 5-HT2A serotonin receptor | P35363 | CHO-K1 mHTR2A beta-arrestin complementation, luminescence; percent of 30 µM serotonin response | activation, % at 7.6 µM | hit rate 0.66% among 360,000 | AID 624169;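 active means activation above a run cutoff, the mean activation of all tested compounds plus 3 SD, cut at about 14% in these data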
MC4R ag barr: human MC4R agonism via beta-arrestin; P32245; U2OS MC4R beta-arrestin complementation, luminescence; percent of melanotan II response, DMSO zero; activation, % at 8.9 µM; hit rate 0.98% among 360,000;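 active means activation above a per-plate cutoff, the mean activation of sample wells on that plate plus 3 SD, cut at about 8% in these data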
AHR act: activates the human aryl hydrocarbon receptor. AID 2796. P35869. AHR-responsive luciferase reporter cells, luminescence. hit rate 2.5% among 320,000. activation, % at 5 µM; in the data active means activation above about 47%
GAA850 FXN act: frataxin GAA850 promoter activation; HEK293 lucGAA850 FXN promoter luciferase reporter, 24 h; percent of 10 µM SAHA response; hit rate 0.56% among 360,000; activation, % at 6 µM;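 active means activation above the average of all compounds screened plus 3 SD, cutoff fixed separately per campaign, cut at about 7.5% in these data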
MC4R antagonist: antagonists of human melanocortin 4 receptor (MC4R). MC4R-expressing cells, MTII-stimulated cAMP, LANCE TR-FRET. inhibition, % at 6.5 µM. hit rate 0.48% among 360,000. AID 540295;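 active means inhibition above its plate's cutoff, the mean of tested wells on that plate plus 3 SD, cut at about 29% in these data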
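System: U2OS-MC4R stable cell line; Technique: Eu-cAMP/anti-cAMP TR-FRET, emission 671 nm; Repeats: single well per compound; Also added: Melanotan II; Dosing: one concentration, 6.5 µM nominal; Schedule: 30-min compound, 1-h challenge, 1-h detection, room temperature.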
Numbers stand for hits. The list is not random: actives were taken first. Their share in the collection is about 4.7%.

Results for CC(=O)Nc1cccc(NC(=O)Nc2cccc(F)c2)c1 ?
HTR2A ag: inactive; MC4R ag barr: inactive; AHR act: 49; GAA850 FXN act: inactive; MC4R antagonist: inactive

How did Cc1nc(-c2cccnc2)sc1C(=O)Nc1ccc(F)cc1F do in these assays?
HTR2A ag: inactive; MC4R ag barr: inactive; AHR act: inactive; GAA850 FXN act: inactive; MC4R antagonist: inactive

What do the screens show for `Cc1ccc(-n2nnc3c(=O)oc4ccccc4c32)cc1`?
HTR2A ag: inactive; MC4R ag barr: inactive; AHR act: inactive; GAA850 FXN act: inactive; MC4R antagonist: 45.5

How did Cc1ccc(NNC(=S)Nc2ccc(C(C)C)cc2)c(C)c1 do in these assays?
HTR2A ag: inactive; MC4R ag barr: inactive; AHR act: 65.5; GAA850 FXN act: inactive; MC4R antagonist: inactive

How did C(=N\Nc1nc2ccccc2s1)/c1ccc2c(c1)OCO2 do in these assays?
HTR2A ag: inactive; MC4R ag barr: inactive; AHR act: 112; GAA850 FXN act: inactive; MC4R antagonist: inactive

What do the screens show for `Cn1c(O)c(C2=c3ccccc3=NC2=O)[nH]c1=S`?
HTR2A ag: inactive; MC4R ag barr: inactive; AHR act: 60.8; GAA850 FXN act: inactive; MC4R antagonist: inactive

Results for CCCOc1ccccc1NC(=O)CC1Nc2ccccc2NC1=O (stereo not given) ?
HTR2A ag: inactive; MC4R ag barr: inactive; AHR act: 49; GAA850 FXN act: inactive; MC4R antagonist: inactive

What do the screens show for `COc1ccc(-c2cnc3c(NC=O)cc(-c4cccc(NS(C)(=O)=O)c4)cn23)cc1OC`?
HTR2A ag: inactive; MC4R ag barr: inactive; GAA850 FXN act: inactive; MC4R antagonist: inactive

Results for CN(C)/C=N/c1nc2ccc3c(c2s1)CCCC3 ?
HTR2A ag: inactive; MC4R ag barr: inactive; AHR act: 63; GAA850 FXN act: inactive; MC4R antagonist: inactive

How did CCNC(=O)/C(C#N)=C/c1c(N2CCN(c3ccc(OC)cc3)CC2)nc2c(C)cccn2c1=O do in these assays?
HTR2A ag: inactive; MC4R ag barr: inactive; AHR act: inactive; GAA850 FXN act: inactive; MC4R antagonist: inactive

How did COC(C[C@@H]1O[C@H]1[C@H](O)[C@@H](C)OCc1ccccc1)OC do in these assays?
AHR act: inactive

How did O=C1CC(SCc2nc3ccccc3[nH]2)C(=O)N1c1ccc(Cl)cc1 (stereo not given) do in these assays?
HTR2A ag: inactive; MC4R ag barr: inactive; AHR act: inactive; GAA850 FXN act: inactive; MC4R antagonist: inactive

How did NS(=O)(=O)c1ccc(CCNC(=O)C2CC(=O)N(Cc3ccccc3Cl)C2)cc1 (stereo not given) do in these assays?
HTR2A ag: inactive; MC4R ag barr: inactive; AHR act: inactive; GAA850 FXN act: inactive; MC4R antagonist: inactive

What do the screens show for `CSc1nnc(-c2cc3c(s2)-c2ccccc2CC3)o1`?
HTR2A ag: inactive; MC4R ag barr: inactive; AHR act: 66; GAA850 FXN act: inactive; MC4R antagonist: inactive

Results for O=C1C=C(Nc2ccccc2O)c2ccccc2C1=O ?
HTR2A ag: inactive; MC4R ag barr: inactive; AHR act: 72; GAA850 FXN act: inactive; MC4R antagonist: inactive

Results for CCOc1ncccc1C(=O)Nc1ccc(F)c(Cl)c1 ?
HTR2A ag: inactive; MC4R ag barr: inactive; AHR act: 61; GAA850 FXN act: inactive; MC4R antagonist: inactive

Results for O=C(c1ccco1)N1CCN(c2ncnc3c2[nH]c2ccc(Cl)cc23)CC1 ?
AHR act: 81

Results for COc1cc(C(=O)NCC(c2cccs2)N2CCOCC2)ccc1OCc1ccc(Cl)cc1 (stereo not given) ?
HTR2A ag: inactive; MC4R ag barr: inactive; GAA850 FXN act: inactive; MC4R antagonist: inactive

What do the screens show for `Cc1ccc2[nH]c3c(=O)n(N)c(C)nc3c2c1`?
HTR2A ag: inactive; MC4R ag barr: inactive; AHR act: 47.5; GAA850 FXN act: inactive; MC4R antagonist: inactive

What do the screens show for `CCN(CC)C(=O)c1csc(Nc2ccc(C)cc2)n1`?
HTR2A ag: inactive; MC4R ag barr: inactive; AHR act: inactive; GAA850 FXN act: inactive; MC4R antagonist: inactive

What do the screens show for `CCC(CO)Nc1ccn2nc(-c3cccs3)cc2n1` (stereo not given)?
HTR2A ag: inactive; MC4R ag barr: inactive; GAA850 FXN act: inactive; MC4R antagonist: inactive

What do the screens show for `CCOC(=O)C1CCCN(C(=O)c2cc3c(-c4cccc(OC)c4)nn(C)c3s2)C1` (stereo not given)?
HTR2A ag: inactive; MC4R ag barr: inactive; AHR act: inactive; GAA850 FXN act: inactive; MC4R antagonist: inactive

Compound activity deposited in PubChem by The Scripps Research Institute Molecular Screening Center.
